Here are results for 6 compounds from ChEMBL document CHEMBL1250442, “Inhibiting gene expression at transcription start sites in chromosomal DNA with antigene RNAs” (Nat Chem Biol, 2005).

Assay [1] has as its system T47D. Kind of assay: Inhibition of PR-A gene expression in human T47D cells at 25 nM by syber green assay in presence of 10 nM estradiol. It counts as functional, cell-based.
Assay [2] relates to T47D. Briefly: Inhibition of PR-B gene expression in human T47D cells at 25 nM by syber green assay in presence of 10 nM estradiol. It counts as functional, cell-based.
Assay [3] deals with T47D. Kind of assay: Inhibition of PR-A mRNA gene expression in human T47D cells at 100 nM by syber green assay. In kind it is functional. The method, boiled down:
(§1)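 T47D cells plated at 80,000/well without antibiotics two days before Oligofectamine transfection with agRNA duplex (25 or 100 nM final); medium changed at 24 h, harvest day 5 unless stated otherwise. TRIzol total RNA; PR mRNA by real-time PCR with SYBR Green: 50 °C 2 min, 95 °C 10 min, 40 cycles 95 °C 15 s/60 °C 1 min.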

Assay [4] relates to T47D. Kind of assay: Inhibition of PR-B mRNA gene expression in human T47D cells at 100 nM by syber green assay. In kind it is functional. The method, boiled down: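 T47D cells in RPMI-1640 with 10% FBS, NEAA, insulin, 37 °C, 5% CO2. Plated two days before transfection without antibiotics. Oligofectamine-mediated duplex RNA transfection at 100 nM final, medium changed at 24 h, harvest five days post-transfection. Total RNA extracted with TRIzol. hPR mRNA quantified by SYBR Green qPCR: 50 °C 2 min, 95 °C 10 min, then 40 cycles of 95 °C 15 s / 60 °C 1 min.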

The subject of assay [5] is T47D. Kind of assay: Inhibition of androgen receptor expression in human T47D cells after 12 days at 100 nM by syber green assay. It counts as functional, cell-based. The method, boiled down:
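AR expression in T47D cells, grown in RPMI-1640 with 10% FBS, NEAA and insulin. Plated antibiotic-free two days before Oligofectamine transfection with 100 nM duplex RNA; medium replaced after 24 h. TRIzol total RNA. SYBR Green real-time PCR: 50 °C 2 min, 95 °C 10 min, 40 cycles of 95 °C 15 s and 60 °C 1 min.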

The test system of assay [6] is T47D. Briefly: Inhibition of PR-A gene expression in human T47D cells at 25 nM by syber green assay. In kind it is functional. The method, boiled down:
as §1

Assay [7] deals with T47D. Briefly: Inhibition of PR-B gene expression in human T47D cells at 25 nM by syber green assay. It counts as functional. The method, boiled down:
as §1

Active and inactive are the calls of the source. The rule behind the calls is not given here.

In general, inhibition refers to the drop in the measured response relative to a control, in per cent. On to `Cc1cn(CC(=O)N(CCNC(=O)CN(CCNC(=O)CN(CCNC(=O)CN(CCNC(=O)CN(CCNC(=O)CN(CCNC(=O)CN(CCNC(=O)CN(CCNC(=O)CN(CCNC(=O)CN(CCNC(=O)CN(CCNC(=O)CN(CCNC(=O)CN(CCNC(=O)CN(CCNC(=O)CN(CCNC(=O)CN(CCNC(=O)CN(CCNC(=O)CN(CCNC(=O)CN(CCNC(=O)CN(CCNC(=O)CN)C(=O)Cn2ccc(=O)[nH]c2=O)C(=O)Cn2ccc(N)nc2=O)C(=O)Cn2ccc(=O)[nH]c2=O)C(=O)Cn2ccc(N)nc2=O)C(=O)Cn2ccc(N)nc2=O)C(=O)Cn2cnc3c(N)ncnc32)C(=O)Cn2ccc(N)nc2=O)C(=O)Cn2ccc(N)nc2=O)C(=O)Cn2ccc(=O)[nH]c2=O)C(=O)Cn2ccc(N)nc2=O)C(=O)Cn2ccc(N)nc2=O)C(=O)Cn2ccc(N)nc2=O)C(=O)Cn2cnc3c(N)ncnc32)C(=O)Cn2cnc3c(=O)[nH]c(N)nc32)C(=O)Cn2ccc(N)nc2=O)C(=O)Cn2cnc3c(=O)[nH]c(N)nc32)C(=O)Cn2ccc(N)nc2=O)C(=O)Cn2ccc(N)nc2=O)C(=O)Cn2ccc(N)nc2=O)CC(=O)NCCN(CC(=O)NCC(=O)O)C(=O)Cn2cc(C)c(=O)[nH]c2=O)c(=O)[nH]c1=O`, for which the inhibition entry with T47D [1], in the assay on T47D [2] and in the assay with T47D [5] was “Active” each time. The inhibition at 0.1 µM in the assay on T47D [3] and in the assay with T47D [4] was less than 20% in each case.

In the case of `Cc1cn(CC(=O)N(CCNC(=O)CN(CCNC(=O)CN(CCNC(=O)CN(CCNC(=O)CN(CCNC(=O)CN(CCNC(=O)CN(CCNC(=O)CN(CCNC(=O)CN(CCNC(=O)CN(CCNC(=O)CN(CCNC(=O)CN(CCNC(=O)CN(CCNC(=O)CN(CCNC(=O)CN(CCNC(=O)CN(CCNC(=O)CN(CCNC(=O)CN(CCNC(=O)CN(CCNC(=O)CN(CCNC(=O)CN)C(=O)Cn2cnc3c(=O)[nH]c(N)nc32)C(=O)Cn2cnc3c(=O)[nH]c(N)nc32)C(=O)Cn2ccc(N)nc2=O)C(=O)Cn2cnc3c(=O)[nH]c(N)nc32)C(=O)Cn2ccc(=O)[nH]c2=O)C(=O)Cn2ccc(=O)[nH]c2=O)C(=O)Cn2cnc3c(=O)[nH]c(N)nc32)C(=O)Cn2ccc(=O)[nH]c2=O)C(=O)Cn2ccc(=O)[nH]c2=O)C(=O)Cn2cnc3c(N)ncnc32)C(=O)Cn2cnc3c(=O)[nH]c(N)nc32)C(=O)Cn2cnc3c(N)ncnc32)C(=O)Cn2cnc3c(N)ncnc32)C(=O)Cn2cnc3c(N)ncnc32)C(=O)Cn2cnc3c(=O)[nH]c(N)nc32)C(=O)Cn2ccc(N)nc2=O)C(=O)Cn2ccc(=O)[nH]c2=O)C(=O)Cn2cnc3c(=O)[nH]c(N)nc32)C(=O)Cn2ccc(=O)[nH]c2=O)CC(=O)NCCN(CC(=O)NCC(=O)O)C(=O)Cn2cc(C)c(=O)[nH]c2=O)c(=O)[nH]c1=O`, the inhibition at 0.025 µM in the assay on T47D [6] and with T47D [7] was less than 20% throughout. Further, the inhibition result in the assay with T47D [1] and in the assay with T47D [2] was “Active” in each case. Moreover, the inhibition at 0.1 µM with T47D [3] and with T47D [4] was less than 20% each time.

On to `Cc1cn(CC(=O)N(CCNC(=O)CN(CCNC(=O)CN(CCNC(=O)CN(CCNC(=O)CN(CCNC(=O)CN(CCNC(=O)CN(CCNC(=O)CN(CCNC(=O)CN(CCNC(=O)CN(CCNC(=O)CN(CCNC(=O)CN(CCNC(=O)CN(CCNC(=O)CN(CCNC(=O)CN(CCNC(=O)CN(CCNC(=O)CN(CCNC(=O)CN(CCNC(=O)CN(CCNC(=O)CN(CCNC(=O)CN)C(=O)Cn2cnc3c(=O)[nH]c(N)nc32)C(=O)Cn2cnc3c(=O)[nH]c(N)nc32)C(=O)Cn2cnc3c(=O)[nH]c(N)nc32)C(=O)Cn2ccc(N)nc2=O)C(=O)Cn2ccc(N)nc2=O)C(=O)Cn2ccc(=O)[nH]c2=O)C(=O)Cn2ccc(N)nc2=O)C(=O)Cn2ccc(N)nc2=O)C(=O)Cn2ccc(N)nc2=O)C(=O)Cn2ccc(=O)[nH]c2=O)C(=O)Cn2cnc3c(N)ncnc32)C(=O)Cn2cnc3c(=O)[nH]c(N)nc32)C(=O)Cn2cnc3c(N)ncnc32)C(=O)Cn2cnc3c(=O)[nH]c(N)nc32)C(=O)Cn2cnc3c(=O)[nH]c(N)nc32)C(=O)Cn2cnc3c(N)ncnc32)C(=O)Cn2cnc3c(=O)[nH]c(N)nc32)C(=O)Cn2cnc3c(=O)[nH]c(N)nc32)C(=O)Cn2cnc3c(N)ncnc32)CC(=O)NCCN(CC(=O)NCC(=O)O)C(=O)Cn2cc(C)c(=O)[nH]c2=O)c(=O)[nH]c1=O`, for which the inhibition at 0.025 µM with T47D [6] and with T47D [7] was less than 20% throughout. Also, the inhibition entry with T47D [1] and in the assay on T47D [2] was “Active” throughout. Also, the inhibition at 0.1 µM in the assay with T47D [3] and with T47D [4] was less than 20% in each case.

In the case of `Cc1cn(CC(=O)N(CCNC(=O)CN(CCNC(=O)CN(CCNC(=O)CN(CCNC(=O)CN(CCNC(=O)CN(CCNC(=O)CN(CCNC(=O)CN(CCNC(=O)CN(CCNC(=O)CN(CCNC(=O)CN(CCNC(=O)CN(CCNC(=O)CN(CCNC(=O)CN(CCNC(=O)CN(CCNC(=O)CN(CCNC(=O)CN(CCNC(=O)CN(CCNC(=O)CN(CCNC(=O)CN(CCNC(=O)CN(CCNC(=O)CN)C(=O)Cn2ccc(N)nc2=O)C(=O)Cn2ccc(=O)[nH]c2=O)C(=O)Cn2cnc3c(=O)[nH]c(N)nc32)C(=O)Cn2cnc3c(=O)[nH]c(N)nc32)C(=O)Cn2ccc(N)nc2=O)C(=O)Cn2ccc(N)nc2=O)C(=O)Cn2cnc3c(N)ncnc32)C(=O)Cn2cnc3c(=O)[nH]c(N)nc32)C(=O)Cn2ccc(=O)[nH]c2=O)C(=O)Cn2ccc(N)nc2=O)C(=O)Cn2ccc(N)nc2=O)C(=O)Cn2cnc3c(N)ncnc32)C(=O)Cn2ccc(N)nc2=O)C(=O)Cn2cnc3c(N)ncnc32)C(=O)Cn2cnc3c(=O)[nH]c(N)nc32)C(=O)Cn2ccc(N)nc2=O)C(=O)Cn2ccc(=O)[nH]c2=O)C(=O)Cn2cnc3c(=O)[nH]c(N)nc32)C(=O)Cn2ccc(=O)[nH]c2=O)C(=O)Cn2cc(C)c(=O)[nH]c2=O)CC(=O)O)c(=O)[nH]c1=O`, the inhibition at 0.025 µM in the assay on T47D [6] and in the assay with T47D [7] was less than 20% each time. Further, the inhibition entry with T47D [1] and with T47D [2] was “Active” in each case. For the same compound, the inhibition at 0.1 µM in the assay on T47D [3] amounted to 26%; in the assay with T47D [4], 71%.

Turning to `Cc1cn(CC(=O)N(CCNC(=O)CN(CCNC(=O)CN(CCNC(=O)CN(CCNC(=O)CN(CCNC(=O)CN(CCNC(=O)CN(CCNC(=O)CN(CCNC(=O)CN(CCNC(=O)CN(CCNC(=O)CN(CCNC(=O)CN(CCNC(=O)CN(CCNC(=O)CN(CCNC(=O)CN(CCNC(=O)CN(CCNC(=O)CN(CCNC(=O)CN(CCNC(=O)CN(CCNC(=O)CN(CCNC(=O)CN)C(=O)Cn2ccc(N)nc2=O)C(=O)Cn2cnc3c(=O)[nH]c(N)nc32)C(=O)Cn2ccc(=O)[nH]c2=O)C(=O)Cn2ccc(=O)[nH]c2=O)C(=O)Cn2cnc3c(=O)[nH]c(N)nc32)C(=O)Cn2ccc(=O)[nH]c2=O)C(=O)Cn2ccc(=O)[nH]c2=O)C(=O)Cn2cnc3c(N)ncnc32)C(=O)Cn2cnc3c(=O)[nH]c(N)nc32)C(=O)Cn2cnc3c(N)ncnc32)C(=O)Cn2cnc3c(N)ncnc32)C(=O)Cn2cnc3c(N)ncnc32)C(=O)Cn2cnc3c(=O)[nH]c(N)nc32)C(=O)Cn2ccc(N)nc2=O)C(=O)Cn2ccc(=O)[nH]c2=O)C(=O)Cn2cnc3c(=O)[nH]c(N)nc32)C(=O)Cn2ccc(=O)[nH]c2=O)C(=O)Cn2ccc(N)nc2=O)C(=O)Cn2ccc(=O)[nH]c2=O)CC(=O)NCCN(CC(=O)NCC(=O)O)C(=O)Cn2cc(C)c(=O)[nH]c2=O)c(=O)[nH]c1=O`, the inhibition at 0.025 µM in the assay with T47D [6] and with T47D [7] was less than 20% in each case. For the same compound, the inhibition result in the assay on T47D [1] and in the assay with T47D [2] was “Active” each time. Besides, the values for the inhibition at 0.1 µM with T47D [3] and in the assay with T47D [4] were 29% and 26%, respectively.

`Cc1cn(CC(=O)N(CCNC(=O)CN(CCNC(=O)CN(CCNC(=O)CN(CCNC(=O)CN(CCNC(=O)CN(CCNC(=O)CN(CCNC(=O)CN(CCNC(=O)CN(CCNC(=O)CN(CCNC(=O)CN(CCNC(=O)CN(CCNC(=O)CN(CCNC(=O)CN(CCNC(=O)CN(CCNC(=O)CN(CCNC(=O)CN(CCNC(=O)CN(CCNC(=O)CN(CCNC(=O)CN(CCNC(=O)CN)C(=O)Cn2cnc3c(=O)[nH]c(N)nc32)C(=O)Cn2ccc(=O)[nH]c2=O)C(=O)Cn2ccc(=O)[nH]c2=O)C(=O)Cn2cnc3c(=O)[nH]c(N)nc32)C(=O)Cn2ccc(=O)[nH]c2=O)C(=O)Cn2ccc(=O)[nH]c2=O)C(=O)Cn2cnc3c(N)ncnc32)C(=O)Cn2cnc3c(=O)[nH]c(N)nc32)C(=O)Cn2cnc3c(N)ncnc32)C(=O)Cn2cnc3c(N)ncnc32)C(=O)Cn2cnc3c(N)ncnc32)C(=O)Cn2cnc3c(=O)[nH]c(N)nc32)C(=O)Cn2ccc(N)nc2=O)C(=O)Cn2ccc(=O)[nH]c2=O)C(=O)Cn2cnc3c(=O)[nH]c(N)nc32)C(=O)Cn2ccc(=O)[nH]c2=O)C(=O)Cn2ccc(N)nc2=O)C(=O)Cn2ccc(=O)[nH]c2=O)C(=O)Cn2cnc3c(=O)[nH]c(N)nc32)CC(=O)NCCN(CC(=O)NCC(=O)O)C(=O)Cn2cc(C)c(=O)[nH]c2=O)c(=O)[nH]c1=O`: the inhibition at 0.025 µM in the assay with T47D [6] and with T47D [7] was less than 20% throughout. Further, the inhibition entry in the assay on T47D [1] and with T47D [2] was “Active” in each case. The inhibition at 0.1 µM in the assay with T47D [3] and in the assay with T47D [4] was less than 20% each time.
